Holding throughout (type): functional
For test [1], the system named is Mus musculus. In words: Percent increase in median life span of BDF1 mice with B-16 melanoma at dose 6.25 mg/kg administered intraperitoneally; 1-9 days of ip treatment relative to tumor inoculation. The settings on record: BDF1, B16, ip, route intraperitoneal. In short, it runs like this:
(§1)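 BDF1 mice were implanted ip with a homogenate from 0.05 g of B-16 melanoma. Ip dosing ran on days 1-9, starting 24 h after implant, in dose-response studies following NCI protocols. The read-out was percent increase in life span (ILS). T/C ≥125% was taken as significant.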

Test [2] deals with Mus musculus. In words: Percent increase in median life span of BDF1 mice with P-388 leukemia at dose 6.25 mg/kg administered intraperitoneally; range 125-145%; 1, 5, 9 days of ip treatment relative to tumor inoculation. The settings on record: BDF1, P388, ip, 216 h, route intraperitoneal. The procedure, abridged:
(§2)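 BDF1 or CDF1 mice given 10^6 ascitic leukemia cells ip, then dosed ip on days 1, 5 and 9. Read-out is percent increase in life span versus untreated controls. Cures were scored as survivors/total at 30 days; when cures reached 50% or more, the run was extended until a specific ILS could be calculated. T/C ≥125% counted as significant.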

Test [3] deals with Mus musculus. In words: Percent increase in median life span of BDF1 mice with Colon 26 at dose 12.5 mg/kg administered intraperitoneally; 1, 5, 9 days of ip treatment relative to tumor inoculation. The settings on record: BDF1, Colon 26, ip, 216 h, route intraperitoneal.
Test [4] is filed under the species Mus musculus. In words: Cures is the number of survivors of the total treated mice (10) with Colon 26, at 60 days.
Test [5] relates to Mus musculus. In words: Percent increase in median life span of BDF1 mice with advanced B-16 melanoma at dose 6.2 mg/kg administered intraperitoneally; 5, 9, 13 days of ip treatment relative to tumor inoculation. The following applies: B16, ip, 312 h, route intraperitoneal.
Test [6] has as its system Mus musculus. Put plainly: Percent increase in median life span of BDF1 mice with L-1210 leukemia at dose 6.2 mg/kg administered intraperitoneally; 1, 5, 9 days of ip treatment relative to tumor inoculation. The settings on record: BDF1, L1210, ip, 216 h, route intraperitoneal. In short, it runs like this: as §2
The species entered for test [7] is Mus musculus. Put plainly: Cures is the number of survivors of the total treated mice (10) with advanced B-16 melanoma, at 30 days.
The species entered for test [8] is Mus musculus. In words: Cures is the number of survivors of the total treated mice (12) with P-388 leukemia, at 30 days. The procedure, abridged: (§3)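 BDF1 or CDF1 mice given 10^6 ascitic P-388 leukemia cells ip, then treated ip on days 1, 5 and 9. Cures are survivors over total treated at 30 days.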
For test [9], the species on record is Mus musculus. In words: Cures is the number of survivors of the total treated mice (5) with L-1210 leukemia, at 30 days.
For test [10], the species on record is Mus musculus. Put plainly: Cures is the number of survivors of the total treated mice (10) with B-16 melanoma, at 60 days. The procedure, abridged:
(§4)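 BDF1 mice were implanted ip with a homogenate from 0.05 g of B-16 melanoma and dosed ip on days 1-9. Cures are survivors over total at 60 days.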

Test [11] is filed under the species Mus musculus. In words: Anticancer activity measured as the number of survivors of the total treated mice with P-388 leukemia at 30 days. In short, it runs like this:
as §3

The species entered for test [12] is Mus musculus. Put plainly: Number of survivors of the total treated mice with B-16 melanoma, at 60 days. The procedure, abridged:
as §4

Test [13] relates to Mus musculus. In words: Percent increase in median life span of BDF1 mice with P-388 leukemia at dose 18.8 mg/kg administered intraperitoneally. The following applies: BDF1, P388, ip, route intraperitoneal.
Test [14] has as its system Mus musculus. In words: Percent increase in median life span of BDF1 mice with P-388 leukemia at dose 12.5 mg/kg administered intraperitoneally. The following applies: BDF1, P388, ip, route intraperitoneal.
For test [15], the species on record is Mus musculus. In words: Cures is the number of survivors of the total treated mice (6) with P-388 leukemia, at 60 days.
The test system of test [16] is Mus musculus. In words: Percent increase in median life span of BDF1 mice with B-16 melanoma at dose 1.5 mg/kg administered intraperitoneally. The settings on record: BDF1, B16, ip, route intraperitoneal. In short, it runs like this:
as §1

The species named for test [17] is Mus musculus. In words: Cures is the number of survivors of the total treated mice (6) with P-388 leukemia, at 30 days. In short, it runs like this:
as §3

Test [18] relates to Mus musculus. Put plainly: Percent increase in median life span of BDF1 mice with P-388 leukemia at dose 6.25 mg/kg administered intraperitoneally. The settings on record: BDF1, P388, ip, route intraperitoneal.
Test [19] deals with Mus musculus. Put plainly: Percent increase in median life span of BDF1 mice with P-388 leukemia at dose 25 mg/kg administered intraperitoneally. The settings on record: BDF1, P388, ip, route intraperitoneal.
Test [20] deals with Mus musculus. Put plainly: Percent increase in median life span of BDF1 mice with B-16 melanoma at dose 3 mg/kg administered intraperitoneally. The settings on record: BDF1, B16, ip, route intraperitoneal. In short, it runs like this: as §1
Test [21] concerns Mus musculus. In words: Percent increase in median life span of BDF1 mice with B-16 melanoma at dose 6.00 mg/kg administered intraperitoneally. The settings on record: BDF1, B16, ip, route intraperitoneal. In short, it runs like this:
as §1

In test [22] the test system is Mus musculus. Put plainly: Percent increase in median life span of BDF1 mice with B-16 melanoma at dose 6.25 mg/kg administered intraperitoneally. The following applies: BDF1, B16, ip, route intraperitoneal. The procedure, abridged: as §1

Structures are written as SMILES.

What is called ILS is the gain in survival time of treated over control animals, in per cent. A low value points to little gain in survival.

Turning to `Cc1ccc2c(/C=N/NC3=NCCN3)c3ccccc3c(/C=N/NC3=NCCN3)c2c1.Cl.Cl`, the results for the increase in lifespan (ILS) at 6.25 mg/kg in test [1] and in [2] were 172% and 145%, respectively. Besides, the ILS at 12.5 mg/kg in [3] was no less than 63%. The Cures amounted to 0 in test [4]; 3 in test [7]; 1 in test [8]; 0 in [9]; 4 in test [10]. Also, the ILS at 6.2 mg/kg in [5] was determined as 35%; in [6] it was 42%.

Regarding `Cc1ccc(C)c2c(/C=N/NC3=NCCN3)c3ccccc3c(/C=N/NC3=NCCN3)c12.Cl.Cl`, the Cures in test [11] and in test [12] was 0 throughout. For the same compound, the increase in lifespan (ILS) at 18.8 mg/kg in test [13] was 57%.

In test [14], `C(=N\NC1=NCCN1)/c1c2ccccc2c(/C=N/NC2=NCCN2)c2c1ccc1ccccc12.Cl.Cl` returned an ILS at 12.5 mg/kg of 90%. Moreover, the Cures in test [12] was 0; in test [15], 1.

As to `CN1CCCN=C1N/N=C/c1c2ccccc2c(/C=N/NC2=NCCCN2C)c2ccccc12.Cl.Cl`, the increase in life span (ILS) at 1.5 mg/kg in test [16] is 80%. Also, the Cures is recorded as 0 in test [12] and 1 in test [17]. This compound returned an increase in life span (ILS) at 6.25 mg/kg in [18] of 148%.

In the case of `Cl.Cl.N=C(N)N/N=C/c1c2ccccc2c(/C=N/N=C(N)N)c2ccccc12`, the values for the Cures in [12] and in test [17] were 0 and 3, respectively. The increase in life span (ILS) at 25 mg/kg in test [19] is 132%. Also, the increase in life span (ILS) at 3 mg/kg in test [20] amounted to 67%.

In the case of `CN(C)CCC/N=C(\S)N/N=C/c1c2ccccc2c(/C=N/N/C(S)=N/CCCN(C)C)c2ccccc12.Cl.Cl`, the increase in life span (ILS) at 6 mg/kg in test [21] was found to be 77%. Moreover, the Cures in test [11] and in [12] was 0 each time. This compound also came in with an increase in lifespan (ILS) at 6.25 mg/kg in test [18] of 100%.

With `C(=N\NC1=NCCN1)/c1c2ccccc2c(/C=N/NC2=NCCN2)c2cc3ccccc3cc12.Cl.Cl`, in [14], the ILS at 12.5 mg/kg is 91%. The results for the Cures in test [11] and in [10] were 0 and 1, respectively. This compound also yielded an ILS at 6.25 mg/kg in test [22] of 136%.
